# The list is not random: actives were taken first. Their share in the collection is about 2.5%.
# EWS-Fli inh: EWS/Fli transcriptional activity inhibition; A673 NR0B1-luciferase reporter, viability-normalised; inhibition, % at 12.6 µM; actives 0.67% (n = 350,000);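 active = mean inhibition of at least 50% after viability correction, with every replicate also passing that limit; inconclusive = mean reaches 50% but only one of two replicates passes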;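 note: firefly luciferase signal divided by Alamar Blue viability fluorescence both relative to DMSO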
# PAX8 inh HTS: PAX8 transcriptional activity inhibition; actives 1.2% (n = 360,000); inhibition, % at 12.6 µM; RMG-I TPO-luciferase reporter, SteadyGlo, 24 h;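 active = mean replicate inhibition at least 60% with every replicate also reaching 60%; inconclusive = only one of the two criteria is met; inactive = mean below 60% and not all replicates reaching 60%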;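 note: luciferase light reporting Pax8 driven TPO promoter activity; plate controls were median of neutral control wells for no effect and mitoxantrone controls for full effect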
# N-glyco inh: N-linked glycosylation inhibition. actives 0.23% (n = 360,000). reporter increase, % at 12.5 µM. D54 ERlucT glycosylation luciferase reporter, 24 h; percent of 100 nM tunicamycin response;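 active = mean luciferase reporter signal, scaled so untreated is 0 and the glycosylation-blocking control 100, at or above a set limit in every replicate; inconclusive = mean reaches the limit but not every replicate does; inactive = mean below the limit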;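 note: luciferase carries N-glycosylation sites so blocking glycosylation raises the light; 0% = median of neutral control wells and 100% = median of 100 nM tunicamycin wells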
# HIV Env fusion: HIV envelope-mediated fusion inhibition; HeLa-JRFL Env/CEM21 cell fusion, luciferase; inhibition, % at 12.3 µM; actives 1.1% (n = 360,000); AID 651610;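 active = mean replicate inhibition score of at least 50 and every replicate individually at or above 50; inconclusive = only one of the two criteria met; inactive = mean below 50 and not all replicates reaching 50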;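 note: 0% = plate neutral controls and 100% = maraviroc near 300 nM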
# AF4-AF9 inh: blocks AF4 peptide binding to human AF9; P42568; AlphaScreen, biotin-AF4 peptide binding to FLAG-AF9; inhibition, % at 10 µM; actives 0.47% (n = 350,000);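 active = every replicate reaching a set inhibition limit, whatever the replicate mean, cut at about 25% in these data; inconclusive = mean inhibition reaches that limit but some replicates miss it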;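 note: 0% = plate neutral control median and 100% = total signal loss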
# Target sequence (P42568 whole entry, looked up): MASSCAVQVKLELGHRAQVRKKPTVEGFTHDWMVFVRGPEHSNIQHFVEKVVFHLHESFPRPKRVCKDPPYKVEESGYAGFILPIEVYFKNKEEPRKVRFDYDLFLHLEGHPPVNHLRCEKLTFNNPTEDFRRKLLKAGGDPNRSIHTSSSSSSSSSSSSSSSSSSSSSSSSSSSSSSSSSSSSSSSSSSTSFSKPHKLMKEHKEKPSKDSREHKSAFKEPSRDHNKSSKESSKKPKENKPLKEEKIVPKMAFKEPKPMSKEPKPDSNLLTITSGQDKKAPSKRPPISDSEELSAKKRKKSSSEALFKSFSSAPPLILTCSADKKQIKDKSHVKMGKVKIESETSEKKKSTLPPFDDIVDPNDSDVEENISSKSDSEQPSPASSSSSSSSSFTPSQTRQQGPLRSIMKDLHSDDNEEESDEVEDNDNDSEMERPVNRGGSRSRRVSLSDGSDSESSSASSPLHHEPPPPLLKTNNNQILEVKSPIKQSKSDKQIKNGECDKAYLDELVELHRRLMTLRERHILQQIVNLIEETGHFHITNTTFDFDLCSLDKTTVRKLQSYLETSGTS
# FN deposition inh: fibronectin deposition inhibition; AH1F fibroblasts, Alexa488-fibronectin deposition fluorescence, overnight; inhibition, % at 12.6 µM; actives 0.086% (n = 350,000);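 active = mean inhibition across replicates of 30% or more, regardless of how many single replicates reach that level; inconclusive = mean under 30% yet at least half of replicates reach 30%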;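 note: positive control wells lacked labelled fibronectin entirely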
#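 Assay system: AH1F fibroblasts / Quantity: 10000 cells per well / Medium: DMEM plus 2% serum, read in PBS / Reagent: labelled fibronectin 24 nM / Dosing: single dose, pinned / Times: 1 h cell attachment, overnight exposure to compound and label / Signal: fluorescence, ex 485 nm, em 525 nm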
# * hit, by the source's call; ? = inconclusive; / = no result shown; [ ] = another dose, or the depositor's remark.
SMILES,EWS-Fli inh,PAX8 inh HTS,N-glyco inh,HIV Env fusion,AF4-AF9 inh,FN deposition inh
CCOc1ccccc1NC(=O)Nc1ccc2c(c1)OCO2,-45.7,-23.9,0.2,-5.4,6.9,10.4
O=c1c(Br)c(Br)cnn1-c1ccccc1,?,106.9*,-16.4,-229.1,0.5,0.9
COc1ccc(CNc2nc3c(c(=O)n(Cc4ccc(Br)cc4)c(=O)n3C)n2C)cc1,/,84.4*,-8.1,23.5,/,-19.1
COc1ccc(-c2ccc3c(c2)[C@@H]2[C@@H](CCN2C(=O)c2ccc(F)cc2)[C@@H](CO)N3C)cc1,4.0,-0.7,/,/,/,3.6
CN(C)CC(=O)Nc1ccc2c(c1)[C@@H]1C[C@@H](CC(=O)NCc3ccccc3F)O[C@@H](CO)[C@@H]1O2,3.6,-11.6,/,-7.8[16.7 µM],/,-12.6
COc1ccc(NC(=O)Nc2ccc3c(c2)[C@@H]2C[C@H](CC(=O)N4CCc5ccccc5C4)O[C@@H](CO)[C@@H]2O3)cc1,-2.2,-20.6,/,6.3[16.7 µM],-0.7,-4.0
C[C@@H]1CCCCO[C@H](CN(C)C(=O)C2CCCCC2)[C@H](C)CN([C@@H](C)CO)C(=O)c2cc(NS(=O)(=O)c3ccc(Cl)cc3)ccc2O1,12.0,76.1*,/,8.0[16.7 µM],5.4,-16.2
C/C(=C/CCC(C)(O)C1CC[C@@]2(C)[C@@H]3CC=C4[C@@H](CC[C@H](O[C@H]5O[C@@H](CO)[C@H](O)[C@@H](O)[C@@H]5O)C4(C)C)[C@]3(C)C(=O)C[C@]12C)CO[C@@H]1O[C@H](CO)[C@@H](O)[C@H](O)[C@H]1O (stereo not given in full),-12.9,-32.5,3.2,88.4*,-1.7,1.7
O=C(NC1CCCCC1)C(c1cccnc1)N(C(=O)CCl)c1ccc(F)cc1 (stereo not given),56.6*,109.2*,10.8,/,6.8,9.9
C[C@@H]1CN([C@@H](C)CO)C(=O)c2cc(NS(=O)(=O)c3cn(C)cn3)ccc2O[C@@H](C)CCCCO[C@H]1CN(C)Cc1ccc(C(F)(F)F)cc1,4.9,/,/,-35.3[16.7 µM],0.7,/
CN(C)c1ccc(C(C[N+](=O)[O-])c2c(N)n(C)c(=O)n(C)c2=O)c(F)c1C#N (stereo not given),21.0,18.6,27.9*,11.5,0.2,2.6
O=C(C[C@H]1C[C@H]2c3cc(NC(=O)CC4CC4)ccc3O[C@H]2[C@@H](CO)O1)NCc1ccccc1F,-11.9,/,/,/,0.7,4.8
Cc1noc(C)c1NC(=O)N(C)C[C@H]1Oc2cc(C#CCC3CCCC3)ccc2S(=O)(=O)N([C@@H](C)CO)C[C@@H]1C,0.5,66.5*,/,/,8.5,6.5
O=C1NC(c2cccc3ccccc23)Nc2ccc(Cl)cc21 (stereo not given),37.6,70.9*,7.3,17.6,-5.4,-31.4
C[C@@H]1CN([C@@H](C)CO)C(=O)Cc2cc(NS(=O)(=O)c3ccccc3)ccc2O[C@H]1CN(C)Cc1ccc(Cl)c(Cl)c1,2.4,113.6*,/,88.0*[16.7 µM],4.9,1.8
Cc1cc(NC(=O)CCC(=O)N(C2CC2)C2(C(=O)NC3CCCC3)CCC(C)CC2)no1 (stereo not given),/,22.0,-0.1,99.7*,/,4.6
COc1ccc(NC(=O)Nc2ccc3c(c2)[C@@H]2C[C@@H](CC(=O)NCC4CC4)O[C@H](CO)[C@@H]2O3)cc1,-7.2,-17.0,/,-6.0[16.7 µM],-2.2,-9.9
CCCNC(=O)Nc1ccc2c(c1)C(=O)N(C)C[C@H](OC)[C@@H](C)CN(CCC(F)(F)F)[C@H](C)CO2,-5.7,/,/,/,/,-59.2
O=[N+]([O-])c1cc(-c2nnc(-c3ccccc3)o2)ccc1Oc1ccc(Cl)cc1,-50.8,97.8*,0.5,/,7.0,-2.5
CC(=O)NC(CCc1ccc(Cl)c(Cl)c1)c1cccc(O)c(=O)c1 (stereo not given),-3.4,91.1*,-14.6,21.7,30.4*,10.2
COc1ccc(CN(C)C[C@@H]2Oc3c(NC(=O)C4CCCCC4)cccc3C(=O)N([C@H](C)CO)C[C@H]2C)cc1,-3.4,64.0*,/,30.2[16.7 µM],6.1,/
C[C@H](CO)N1C[C@H](C)[C@@H](CN(C)S(=O)(=O)c2cn(C)cn2)Oc2ncc(C#CCN(C)C)cc2C1=O,-10.6,/,/,-3.3[16.7 µM],-1.0,/
CN1CC(=O)N2C(c3ccc(Cl)cc3)c3[nH]c4ccccc4c3C[C@H]2C1=O (stereo not given in full),49.3,103.4*,?,32.4,7.0,-1.6
C[C@H](CO)N1C[C@H](C)[C@@H](CN(C)C(=O)Nc2cccc3ccccc23)Oc2ccc(NC(=O)NC3CCCCC3)cc2C1=O,4.1,25.8,/,?,-1.4,/
COc1cccc(N(C(=O)c2snc(C(N)=O)c2N)C(C(=O)NCC2CCCO2)c2cccs2)c1 (stereo not given),-3.4,3.5,-2.9,15.3,4.6,-5.7
COC(=O)CNC(c1ccccc1)c1cc(Br)ccc1NC(=O)OCc1ccccc1 (stereo not given),/,/,-5.5,/,/,/
O=C(NCc1ccccc1)[C@@H]1N[C@@H]2c3ccc(-c4ccccc4)c(=O)n3C[C@@H]2[C@H]1CO,9.8,/,/,/,2.9,/
CCNC(=O)C[C@H]1CC[C@@H]2[C@H](COC[C@H](O)CN2C(=O)C2CC2)O1,22.2,8.6,/,/,-1.9,-2.3
Cc1ccc2nsnc2c1NC(=O)c1ccc(-c2cc(Cl)ccc2Cl)o1,/,/,128.5*,/,/,/

# Bioassay records deposited in PubChem BioAssay by Broad Institute.
